In all, about 2,500 compounds went through this assay and about 1,200 (48%) were called active.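 How the source made its calls: active means mean activation above the low control average plus 3 SD, as set in the primary screen (cut at about 12% in these data); inactive means the rest.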 So high a share suggests a set chosen from earlier hits. The list shows a part of the results.
What follows are compounds tested against Troponin I, cardiac muscle (Homo sapiens) + Troponin T, cardiac muscle (Homo sapiens) + Troponin C, slow skeletal and cardiac muscles (Homo sapiens) (UniProt P19429+P45379+P63316) (assay: cardiac RTF calcium sensitivity activators, confirmation, biochemical, IANBD-TnC fluorescence, triplicate (AID 504383;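 further: 0% = DMSO at 0.472 mM calcium and 100% = DMSO at 2.9 mM calcium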)). Settings: IANBD-labeled cardiac RTF, Ca2+ sensitivity fluorescence; at 7.2 µM; active compounds read high; scaled from EC20 to saturating calcium; tested at EC20 calcium, 0.472 mM.
Summary of the method: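 Material: labelled regulated thin filaments; Reagent: 0.472 mM calcium; Incubation: 15 min compound incubation with filaments at 25 °C; Detection: filament fluorescence intensity; Evaluation: fluorescence increase normalised to calcium controls; Benchmarks: low control EC20 calcium, high control EC100 calcium.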

Row | Structure (SMILES) | activation
1 | CCC1C/C(=C\c2cc(OC)c(OC)cc2OC)C(=O)/C(=C/c2cc(OC)c(OC)cc2OC)C1 (configuration not stated) | 21.3% (active)
2 | O=C(OCCN1C(=O)c2cccc3c(N4CCOCC4)ccc(c23)C1=O)c1ccc(Cl)cc1 | 25.9% (active)
3 | COc1ccc(OC)c(S(=O)(=O)N2CCC(C(=O)NCc3ccccn3)CC2)c1 | 7.51% (inactive)
4 | Cn1ncc2c(O/N=C(\N)c3ccc(C(F)(F)F)cc3)ncnc21 | 93.4% (active)
5 | Cc1noc(NS(=O)(=O)c2ccc(NC(=O)CSc3nc4c(cc3C#N)CCC4)cc2)c1C | 12.5% (active)
6 | N=C1/C(=C\c2coc3ccc(O)cc3c2=O)C(=O)N=C2SC=CN12 | 5.99% (inactive)
7 | CCCN1C(=O)c2cccc3c(N4CCCCC4)ccc(c23)C1=O | 6.04% (inactive)
8 | Cn1cnnc1Sc1nc2ccccc2nc1NS(=O)(=O)c1ccccc1 | 26.2% (active)
9 | Nc1c(C(=O)c2cccs2)sc2nsc(SCCN3CCCCC3)c12 | -1.4% (inactive)
10 | Cc1cc(C)c(C#N)c(Sc2nnnn2-c2ccccc2)n1 | 27.6% (active)
11 | O=C1c2cccc3cccc(c23)C(=O)N1CC1CCN(S(=O)(=O)c2ccc(F)cc2)CC1 | 134% (active)
12 | CN(CC(=O)NCc1ccco1)S(=O)(=O)c1cccc2cccnc12 | 32.8% (active)
13 | CCN(CC)C(=O)C(=O)c1c(-c2ccccc2)[nH]c2ccccc12 | 20.5% (active)
14 | Cc1ccc(-c2nc(C)sc2CC(=O)O)cc1 | 28.5% (active)
15 | Cc1ccc(-c2nc(N)n(C(=O)c3cccnc3)n2)cc1 | 148% (active)
16 | COCCNC(=O)C(c1ccc(C)o1)N(Cc1ccc(F)cc1)C(=O)Cn1nnc2ccccc21 (configuration not stated) | 4.47% (inactive)
17 | CC(C)(C)OC(=O)[C@H](Cc1ccccc1)NC(=O)c1nc[nH]c1C(=O)NCc1ccccc1 | 25.1% (active)
18 | Cc1ccc(C(C)NC(=O)c2cccs2)cc1C (configuration not stated) | 480% (active)
19 | COc1ccccc1N1C(=O)C2C(C(=O)c3ccccc3)=NN(c3ccccc3)C2C1=O (configuration not stated) | 11.7% (active)
20 | CN1/C(=C\C=C2/SC(=S)NC2=O)C(C)(C)c2ccccc21 | 10.1% (inactive)
21 | CCN(C(=O)CN1CCCc2cc(C)ccc21)c1c(N)n(Cc2ccccc2)c(=O)[nH]c1=O | 6.97% (inactive)
22 | CC(C)(C)c1cc(NC(=O)c2cccc(S(=O)(=O)N3CCOCC3)c2)no1 | 23.5% (active)

Row | Structure (SMILES) | activation
23 | Cc1ccc(/C=C2\CCC3=C2OC(N)=C(C#N)C3c2ccc(C)cc2)cc1 (configuration not stated) | 11% (inactive)
24 | CN1/C(=C\C=C2/SC(=S)N(CC(=O)O)C2=O)C(C)(C)c2ccccc21 | 7.05% (inactive)
25 | NC(=O)c1c(NC(=O)c2ccccc2)sc2c1CCN(Cc1ccccc1)C2 | 105% (active)
26 | COC1C(CO)OC(n2c3c(Cl)cccc3c3c4c(c5c6cccc(Cl)c6[nH]c5c32)C(=O)NC4=O)C(O)C1O (configuration not stated) | 2.74% (inactive)
27 | CCN(CC)c1ccc(/C=C(/C#N)c2nc3ccccc3[nH]2)c(OC(C)C)c1 | 127% (active)
28 | CCN1CC=C2C(C#N)=C(N)C(C#N)(C#N)[C@H](c3cccc(OC)c3OC)[C@H]2C1 | 14.7% (active)
29 | O=S(=O)(c1ccc(F)cc1)N1CN(Cc2ccco2)c2nc3ccccc3nc21 | 19% (active)
30 | COCCN1C(=O)N[C@@H](c2cccc(C(F)(F)F)c2)C(C(=O)OC)=C1C | 42.1% (active)
31 | CCCN1C(=O)/C(=C/C=C2\N(CC)c3ccccc3C2(C)C)SC1=S | 3.85% (inactive)
32 | CCOc1ccccc1C(=O)NN1C(=O)CCC1=O | 23.7% (active)
33 | COc1[nH]c(/N=C/c2ccccc2)c(C#N)c1C#N | 7.9% (inactive)
34 | O=C(NC1CC1)c1cccc2c1C(=O)c1ccc(N3CCC(Cc4ccccc4)CC3)cc1S2(=O)=O | 0.64% (inactive)
35 | CCOC(=O)/C(=C/C=C1\Sc2cc(C)c(C)cc2N1CC)C(C)=O | 4.3% (inactive)
36 | Cc1c2c(n3c(nc4ccccc43)c1C#N)N(CCN1CCOCC1)CC2 | 10% (inactive)
37 | COc1ccc2ccccc2c1C(O)c1nccn1C (configuration not stated) | 58% (active)
38 | Cn1c(C(=O)NCCCN2CCCCCC2)cc2c(=O)n(C)c3ccccc3c21 | 18.9% (active)
39 | Cc1ccc(NC(=O)CN(C)c2ccc(S(=O)(=O)N3CCCC3)cn2)cc1 | 94.3% (active)
40 | C[C@H](CO)N1C[C@H](C)[C@@H](CN(C)Cc2ccncc2)Oc2c(NC(=O)c3ccncc3)cccc2C1=O | 16.5% (active)
41 | N#CC(C#N)=C1C=C2C=C(N3CCCCCC3)CCC2CC1 (configuration not stated) | 5.58% (inactive)
42 | CCOCCCNC(=S)NCCCNc1nc2c(C)cc(C)cc2cc1C#N | 7.25% (inactive)
43 | COc1ccc(C)cc1Nc1n[n+](-c2ccccc2)c(-c2cc([N+](=O)[O-])cc(OC)c2O)s1 | 5.27% (inactive)
44 | O=C1NC(=Nc2ccccc2Cl)S/C1=C\c1cc([N+](=O)[O-])ccc1O | 20.8% (active)

Row | Structure (SMILES) | activation
45 | Cc1ccc(C(=O)N(C)CC(=O)Nc2cccc(F)c2)cc1S(=O)(=O)N1CCCCC1 | 6.56% (inactive)
46 | O=C1NCCN1c1ncc([N+](=O)[O-])s1 | 19.6% (active)
47 | COc1cccc2c1C(=O)c1c(O)c3c(c(O)c1C2=O)CC(O)(C(C)=NNC(=O)c1ccc(Cl)c(Cl)c1)CC3OC1CC(N)C(O)C(C)O1 (configuration not stated) | 5.43% (inactive)
48 | O=C(/C=C(O)/C=C/c1ccc(O)cc1)/C=C/c1ccc(O)cc1 | 10.7% (inactive)
49 | CN(C)c1ccc(/C=N/NC(=O)c2cnc3ccccc3c2)cc1 | 6.1% (inactive)
50 | O=c1c(/C=N/Nc2ccccc2)c(Sc2nnnn2-c2ccccc2)nc2ccccn12 | 2.36% (inactive)
51 | OCCc1c[nH]c2ccccc12 | 6.66% (inactive)
52 | COc1ccc(CCNc2cc(C)[nH]c(=O)c2)cc1OC | 5.18% (inactive)
53 | C/C(=C\C=C(C#N)C#N)c1cc(C#N)c(N)o1 | 16.3% (active)
54 | COC(=O)[C@@]1(Cc2ccc(OC)cc2)[C@@H]2C(=CC(=O)[C@H]2CC(=O)C(=O)N2CCCC2)CN1C(=O)c1ccccc1 | 36% (active)
55 | Cn1c(CCNC(=O)c2ccco2)nc2ccccc21 | 919% (active)
56 | O=c1[nH]c2ccccc2nc1/C=C/c1ccccc1 | 351% (active)
57 | CCCCCCc1cc2cc(-c3nnc(-c4ccccc4)o3)c(=O)oc2cc1O | 4.49% (inactive)
58 | Cc1cccc(C)c1NC(=O)CNC(=O)Cc1ccc(Br)cc1 | 10.9% (inactive)
59 | CC(C)/C=C1\CC/C(=C\c2ccc(N(C)C)cc2)C1=O | 5.2% (inactive)
60 | CCOC(=O)/C(=C\C=C1/Sc2cc(OCC)c(OCC)cc2N1CC)C(C)=O | 8.28% (inactive)
61 | Cc1occc1C(=O)Nc1cccc([N+](=O)[O-])c1 | 30.8% (active)
62 | CCN(CC)c1ccc(/C=N/OCC(=O)Nc2cccc(C)c2)cc1 | 19.6% (active)
63 | N#C/C(=C\c1coc2ccc(O)cc2c1=O)C(=O)Nc1nc2ccccc2s1 | 12.6% (active)
64 | Cc1c(/C=N/O)c2ccccn2c1C=O | 8.72% (inactive)
65 | Cc1cc(C)c2nc(NC(=O)C3CCCO3)sc2c1 (configuration not stated) | 36.3% (active)
66 | CCCCN(Cc1ccccc1)S(=O)(=O)c1ccc2c(c1)n(C)c(=O)c(=O)n2C | 2.32% (inactive)

Row | Structure (SMILES) | activation
67 | COc1cccc(F)c1C(=O)NC(=O)Nc1ccc2nc(C)oc2c1 | 252% (active)
68 | CC(C)N1CC=C2C(C#N)=C(N)C(C#N)(C#N)C(c3ccccc3)C2C1 (configuration not stated) | 6.28% (inactive)
69 | CCCNC(=O)Cn1c(=O)/c(=C\c2ccc(-c3ccc([N+](=O)[O-])cc3)o2)s/c1=C\C(=O)C(C)(C)C | 28.6% (active)
70 | O=C(N/N=C/c1c(O)ccc2ccccc12)c1cccc(C(F)(F)F)c1 | 164% (active)
71 | CCN(CC)c1ccc(/C=C/C(=O)C2C(=O)C=C(C)OC2=O)cc1 (configuration not stated) | 3.69% (inactive)
72 | CCOc1ccc(NC(=S)c2ccncc2)cc1 | 6.9% (inactive)
73 | CCOc1ccccc1C1C(C#N)=C(N)SC(N)=C1C#N | 5.25% (inactive)
74 | Oc1c(N=NC(=S)Nc2ccccc2F)c2ccccc2n1Cc1ccc(F)cc1 | 3.17% (inactive)
75 | Cc1cc[n+](-c2[nH]c(=O)sc2/C=N/NC([S-])=Nc2ccccc2)cc1 | 18.3% (active)
76 | Cn1nc(C(F)(F)F)c(-c2ccc(Br)cc2)c1NC(=O)c1ccco1 | 6.3% (inactive)
77 | CCC(=Cc1ccccc1OC)c1ccncc1 | 17.2% (active)
78 | O=c1c2ccccc2nc(SCc2nc(-c3ccccc3)no2)n1-c1ccc(F)cc1 | 2.61% (inactive)
79 | COc1cc(/C=C/C(=O)CC(=O)/C=C/c2ccc(O)c(OC)c2)ccc1O | 9.89% (inactive)
80 | C=CCN1C=CC(=C/C=C(/C#N)C(=O)OCC)C=C1 | 4.84% (inactive)
81 | Cc1ccc2c(c1)[C@H]1[C@H](CO2)[C@H](c2ccccc2)[C@]2(C)C(=O)N(Cc3ccc(F)cc3)CC(=O)N12 | 4.21% (inactive)
82 | Cn1c2c(c(=O)n(C)c1=O)C(C(F)(F)F)(C(F)(F)F)N=C(CCC1CCCCC1)N2 | 9.24% (inactive)
83 | COc1ccccc1CNC(=O)COC(=O)c1cccc(S(=O)(=O)N2CCOCC2)c1 | 6.73% (inactive)
84 | COC(=O)c1c(NC(=O)CN2CCN(c3cccc(Cl)c3)CC2)sc(C)c1C | 13.4% (active)
85 | COC(=O)CNC(=O)COC(=O)c1cc(F)c(F)cc1Cl | 7.53% (inactive)
86 | Cc1ccc(SCC(=O)OCC(=O)NCc2cccs2)cc1 | 12.8% (active)
87 | O=C(NCc1ccco1)c1cccc2c1C(=O)c1ccc(N3CCC(Cc4ccccc4)CC3)cc1S2(=O)=O | 63.9% (active)
